Data: ChEMBL document CHEMBL1250505, “Synthesis and biological property of some novel 1,3,4-oxadiazoles” (2010)

Assays:
Assay type in all cases: functional
Staphylococcus aureus [1] = assay: Antibacterial activity against Staphylococcus aureus at 100 ug/ml after 24 to 48 hrs by cup-plate method; details: read-out: IZ
Procedure, shortened: (§1)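 Sterile nutrient agar cooled to […] and seeded with 18-24 h sub-cultures, then poured at about 45-50 mL per dish. Wells cut with a 6 mm sterile cork borer and filled with 0.1 mL of each of two test dilutions. Plates incubated inverted at 37 °C for 24–48 h; inhibition zone diameters measured in mm. Streptomycin and procaine penicillin served as standards.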

Mus musculus [2] = assay: Analgesic activity in albino mouse assessed as paw licking latency at 100 mg/kg after 0.5 hrs by Eddy's hot plate method
Procedure, shortened: (§2)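 Albino mice of either sex, fasted 24 h, 6 per group. Compounds given at 100 mg/kg; control group received 2% acacia suspension, standard group pentazocine 35 mg/kg. Hot plate held at 55 ± 1 °C. Reaction time is the time to lick a hind paw or leap off the plate, recorded at 0, 30, 60, 120 and 240 min after dosing.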

Mus musculus [3] = assay: Analgesic activity in albino mouse assessed as paw licking latency at 100 mg/kg after 2 hrs by Eddy's hot plate method; procedure, shortened: as §2
Pseudomonas aeruginosa [4] = assay: Antibacterial activity against Pseudomonas aeruginosa at 50 ug/ml after 24 to 48 hrs by cup-plate method; details: read-out: IZ; procedure, shortened: as §1
Mus musculus [5] = assay: Analgesic activity in albino mouse assessed as paw licking latency at 100 mg/kg after 4 hrs by Eddy's hot plate method; procedure, shortened: as §2
Mus musculus [6] = assay: Analgesic activity in albino mouse assessed as paw licking latency at 100 mg/kg after 1 hr by Eddy's hot plate method; procedure, shortened: as §2
Escherichia coli [7] = assay: Antibacterial activity against Escherichia coli at 100 ug/ml after 24 to 48 hrs by cup-plate method; details: read-out: IZ; procedure, shortened: as §1
Bacillus subtilis [8] = assay: Antibacterial activity against Bacillus subtilis at 50 ug/ml after 24 to 48 hrs by cup-plate method; details: read-out: IZ; procedure, shortened: as §1
Bacillus subtilis [9] = assay: Antibacterial activity against Bacillus subtilis at 100 ug/ml after 24 to 48 hrs by cup-plate method; details: read-out: IZ; procedure, shortened: as §1
Staphylococcus aureus [10] = assay: Antibacterial activity against Staphylococcus aureus at 50 ug/ml after 24 to 48 hrs by cup-plate method; details: read-out: IZ; procedure, shortened: as §1
Escherichia coli [11] = assay: Antibacterial activity against Escherichia coli at 50 ug/ml after 24 to 48 hrs by cup-plate method; details: read-out: IZ; procedure, shortened: as §1
Pseudomonas aeruginosa [12] = assay: Antibacterial activity against Pseudomonas aeruginosa at 100 ug/ml after 24 to 48 hrs by cup-plate method; details: read-out: IZ; procedure, shortened: as §1

Row | Compound | zone of inhibition at 100 µg/mL (Staphylococcus aureus [1]) [mm] | Time (Mus musculus [2]) [s] | Time (Mus musculus [3]) [s] | zone of inhibition at 50 µg/mL (Pseudomonas aeruginosa [4]) [mm] | Time (Mus musculus [5]) [s] | Time (Mus musculus [6]) [s] | zone of inhibition at 100 µg/mL (Escherichia coli [7]) [mm] | zone of inhibition at 50 µg/mL (Bacillus subtilis [8]) [mm] | zone of inhibition at 100 µg/mL (Bacillus subtilis [9]) [mm] | zone of inhibition at 50 µg/mL (Staphylococcus aureus [10]) [mm] | zone of inhibition at 50 µg/mL (Escherichia coli [11]) [mm] | zone of inhibition at 100 µg/mL (Pseudomonas aeruginosa [12]) [mm]
1 | COC(=O)CCCSc1nnc(-c2cccc(-c3cc(F)ccc3OC)c2)o1 | 16 | 4.75 | 6.01 | 13 | 6.01 | 5.11 | 18 | 13 | 18 | 10 | 15 | 19
2 | COc1ccc(F)cc1-c1cccc(-c2nnc(SCCCC#N)o2)c1 | 13 | 4.92 | 4.99 | 15 | 4.74 | 4.86 | 18 | 7 | 18 | 7 | 10 | 18
3 | FCCCCSc1nnc(-c2cccc(-c3cccc(Cl)c3)c2)o1 | 12 | 5.56 | 8.35 | 15 | 6.44 | 5.79 | 15 | 15 | 20 | 5 | 12 | 20
4 | COc1ccccc1-c1cccc(-c2n[nH]c(=S)o2)c1 | 18 | 4.94 | 7.61 | 11 | 6.28 | 5.84 | 18 | 10 | 21 | 11 | 12 | 18
5 | CN[C@@H]1[C@H](O[C@H]2[C@H](O[C@H]3[C@H](O)[C@@H](O)[C@H](N=C(N)N)[C@@H](O)[C@@H]3N=C(N)N)O[C@@H](C)[C@]2(O)C=O)O[C@@H](CO)[C@H](O)[C@H]1O [STREPTOMYCIN] |  |  |  | 21 |  |  | 25 |  |  |  | 21 | 25
6 | Fc1ccccc1-c1cccc(-c2n[nH]c(=S)o2)c1 | 20 | 4.99 | 5.38 | 18 | 5.04 | 5.24 | 19 | 12 | 19 | 15 | 15 | 21
7 | FCCCCSc1nnc(-c2cccc(-c3ccccc3F)c2)o1 | 20 | 4.62 | 4.87 | 17 | 4.47 | 4.69 | 19 | 20 | 22 | 13 | 13 | 18
8 | COc1ccc(F)cc1-c1cccc(-c2nnc(SCCCCF)o2)c1 | 15 | 4.35 | 4.72 | 7 | 4.55 | 4.48 | 19 | 10 | 17 | 12 | 12 | 15
9 | COc1ccccc1-c1cccc(-c2nnc(SCCCC#N)o2)c1 | 18 | 5.25 | 6.57 | 9 | 5.59 | 5.4 | 20 | 17 | 20 | 12 | 10 | 20
10 | COC(=O)CCCSc1nnc(-c2cccc(-c3ccccc3F)c2)o1 | 17 | 4.53 | 4.84 | 13 | 4.49 | 4.62 | 16 | 9 | 16 | 15 | 9 | 21
11 | COC(=O)CCCSc1nnc(-c2cccc(-c3ccccc3OC)c2)o1 | 14 | 5.01 | 6.58 | 18 | 6.21 | 5.21 | 16 | 11 | 15 | 9 | 7 | 21
12 | N#CCCCSc1nnc(-c2cccc(-c3cccc(Cl)c3)c2)o1 | 15 | 4.51 | 5.12 | 12 | 4.71 | 4.77 | 17 | 8 | 16 | 10 | 10 | 16
13 | N#CCCCSc1nnc(-c2cccc(-c3ccccc3F)c2)o1 | 16 | 4.54 | 4.92 | 16 | 4.49 | 4.71 | 21 | 12 | 18 | 11 | 17 | 20
14 | COC(=O)CCCSc1nnc(-c2cccc(-c3cccc(Cl)c3)c2)o1 | 16 | 4.96 | 6.58 | 6 | 5.59 | 5.36 | 19 | 11 | 18 | 10 | 18 | 18
15 | COc1ccccc1-c1cccc(-c2nnc(SCCCCF)o2)c1 | 21 | 4.9 | 6.17 | 6 | 6.01 | 5.01 | 16 | 15 | 20 | 15 | 12 | 15
16 | COc1ccc(F)cc1-c1cccc(-c2n[nH]c(=S)o2)c1 | 17 | 5.22 | 8.41 | 14 | 6.35 | 5.74 | 20 | 12 | 19 | 12 | 8 | 19
17 | S=c1[nH]nc(-c2cccc(-c3cccc(Cl)c3)c2)o1 | 11 | 4.71 | 5.01 | 9 | 5.08 | 4.84 | 16 | 13 | 9 | 10 | 11 | 14
